# Results pooled from the literature.
# Protocols differ between the studies behind these lines.
# Target: Serine/threonine-protein kinase tousled-like 2 (TLK2, Homo sapiens, UniProt Q86UE8)
Compound,effect on,method,tested at,remaining binding [%]
COc1ncc2cc3ccccc3nc2c1C#N,cell-free assay,competition with immobilised ligand,5 µM,100
CN(c1nccc(-c2cnn3ncccc23)n1)C1CC1,binding,,1 µM,100
O=C(NCc1ncc(C(F)(F)F)cc1Cl)c1ccc2c(c1)C1(CCS(=O)(=O)CC1)[C@@H](C1CC1)N2S(=O)(=O)c1ccc(F)cc1,cell-free assay,competition with immobilised ligand,1 µM,100
COc1ccnn2ncc(-c3ccnc(N(C)C)n3)c12,binding,,1 µM,100
NS(=O)(=O)c1cc(NC(=O)C2(c3ccccc3Cl)CC2)ccc1Oc1cccc(Cl)c1,cell-free assay,competition with immobilised ligand,1 µM,100
C=CC(=O)N1CCC(C(=O)NCC(=O)N2CCN(c3nc(-c4cnc(N)nc4C(F)F)nc(N4CCOCC4)n3)CC2)CC1,binding,competition with immobilised ligand,1 µM,100
C[C@@H](c1ccc(-n2cnc3c(N)ncnc32)cc1)N1CCc2nn(C)c(Cc3ccccc3)c2C1=O,binding,competition with immobilised ligand,0.1 µM,99
Cc1cnc(Nc2ccc(C(=O)N3CCC(N4CCCC4)CC3)cc2)nc1-c1cc2ccccc2s1,binding,competition with immobilised ligand,1 µM,15
C[C@H]1CCN(c2nccc(-c3cnn4ncccc34)n2)C1,binding,,1 µM,100
O=C(c1ccc(Nc2nccc(-c3cc4ccccc4s3)n2)cc1)N1CCC(N2CCCC2)CC1,binding,competition with immobilised ligand,1 µM,15
Cc1nc(Cc2cccc(C(F)(F)F)c2)sc1-c1ccc(C(N)=O)nc1,cell-free assay,competition with immobilised ligand,1 µM,82
c1cnn2ncc(-c3ccnc(N4CCC45COC5)n3)c2c1,binding,,1 µM,100
CNC(=O)[C@@H]1CC[C@@H](n2c(-c3ccc4cnccc4c3)nc3ccc(C(=O)NCc4cccc(C(N)=O)c4)cc32)C1,binding,competition with immobilised ligand,1 µM,100
CN(C)c1nccc(-c2cnn3ncccc23)n1,binding,,1 µM,100
CO[C@@H](C)c1c(Nc2ccc([C@H](N(C)C(=O)C3CCS(=O)(=O)CC3)C(F)(F)F)cc2)cnc2cc(Cl)nn12,cell-free assay,competition with immobilised ligand,1 µM,92
O=C(Nc1c[nH]nc1C(=O)NC1CCNCC1)c1cc(F)cc(F)c1,binding,competition with immobilised ligand,1 µM,98
Cc1nc(C2CCN(C(=O)c3ccc(OC(F)(F)F)cc3N)CC2)c2ncc(N3CCN(C)CC3)cc2n1,cell-free assay,competition with immobilised ligand,1 µM,100
COc1cnc(Nc2cccc(S(N)(=O)=O)c2)nc1N1CCN(c2ccccc2)CC1,binding,competition with immobilised ligand,1 µM,96
O=C(NCCCN1CCOCC1)c1ccc(Nc2nccc(-c3cc4ccccc4s3)n2)cc1,binding,competition with immobilised ligand,1 µM,64
N[C@@H]1CCN(c2nccc(-c3cnn4ncccc34)n2)C1,binding,,1 µM,100
N#CC1(c2ccccn2)CCN(Cc2cc(C(=O)N3CCCC3)c(=O)n3ccccc23)CC1,cell-free assay,competition with immobilised ligand,1 µM,100
